Key:
α2β4-nAChR = α2β4-nAChR (Homo sapiens, UniProt P30926+Q15822); assay: two-electrode voltage clamp, Xenopus oocytes, peak inward current; format: cell-based
Summary of the method: (§1)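 Human α2 and β4 (plus β3 for trinary) subunit cRNAs, ~4 ng each at 1:1 or 1:1:1, are injected into stage VI oocytes. Two to 7 days later, oocytes are clamped at –70 mV in Ringer, pH 7.5.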

α2β4β3-nAChR = α2β4β3-nAChR (Homo sapiens, UniProt P30926+Q15822); assay: as above; format: cell-based
Summary of the method: as §1

α2β4β3-nAChR, sequence (Q15822 27-529): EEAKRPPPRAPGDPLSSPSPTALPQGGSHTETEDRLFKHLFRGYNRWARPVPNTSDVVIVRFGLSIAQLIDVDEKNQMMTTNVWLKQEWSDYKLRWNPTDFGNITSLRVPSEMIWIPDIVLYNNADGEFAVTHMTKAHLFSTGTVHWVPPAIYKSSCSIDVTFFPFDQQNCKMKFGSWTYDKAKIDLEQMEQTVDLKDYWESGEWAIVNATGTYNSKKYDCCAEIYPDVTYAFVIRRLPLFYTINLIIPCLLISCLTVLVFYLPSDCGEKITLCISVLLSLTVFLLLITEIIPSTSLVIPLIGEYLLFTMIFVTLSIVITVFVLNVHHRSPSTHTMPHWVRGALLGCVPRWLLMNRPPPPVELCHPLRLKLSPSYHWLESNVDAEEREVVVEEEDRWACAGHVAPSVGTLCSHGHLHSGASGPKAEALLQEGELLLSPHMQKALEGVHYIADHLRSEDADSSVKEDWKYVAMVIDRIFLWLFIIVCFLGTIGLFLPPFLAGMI
α2β4β3-nAChR, sequence (P30926 22-498): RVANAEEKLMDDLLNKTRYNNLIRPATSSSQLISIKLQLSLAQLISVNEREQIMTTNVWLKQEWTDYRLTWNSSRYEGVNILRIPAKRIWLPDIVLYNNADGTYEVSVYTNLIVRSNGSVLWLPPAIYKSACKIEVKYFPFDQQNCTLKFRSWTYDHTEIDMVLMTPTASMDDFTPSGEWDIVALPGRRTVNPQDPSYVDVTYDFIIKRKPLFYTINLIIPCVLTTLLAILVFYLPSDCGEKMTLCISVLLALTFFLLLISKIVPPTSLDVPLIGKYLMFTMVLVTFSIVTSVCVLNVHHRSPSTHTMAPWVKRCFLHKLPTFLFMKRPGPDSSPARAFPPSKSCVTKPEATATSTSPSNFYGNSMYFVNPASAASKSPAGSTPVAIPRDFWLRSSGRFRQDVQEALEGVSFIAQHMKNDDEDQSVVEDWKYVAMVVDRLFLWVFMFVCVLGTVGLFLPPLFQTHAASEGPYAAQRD
α2β4β3-nAChR, sequence (Q05901 22-458 partner): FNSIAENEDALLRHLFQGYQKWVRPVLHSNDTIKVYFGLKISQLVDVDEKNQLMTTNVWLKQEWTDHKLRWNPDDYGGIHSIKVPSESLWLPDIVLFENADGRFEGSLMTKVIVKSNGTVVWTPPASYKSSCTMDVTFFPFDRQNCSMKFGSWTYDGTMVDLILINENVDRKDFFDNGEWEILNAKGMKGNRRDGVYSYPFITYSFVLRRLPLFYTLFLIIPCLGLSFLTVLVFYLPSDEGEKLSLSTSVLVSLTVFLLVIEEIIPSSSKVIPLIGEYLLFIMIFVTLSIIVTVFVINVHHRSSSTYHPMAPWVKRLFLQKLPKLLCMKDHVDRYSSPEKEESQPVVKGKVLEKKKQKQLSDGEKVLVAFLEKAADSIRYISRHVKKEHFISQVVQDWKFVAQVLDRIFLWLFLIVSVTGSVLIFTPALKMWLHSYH
α2β4-nAChR, sequence (Q15822 27-529): as the sequence (Q15822 27-529) above
α2β4-nAChR, sequence (P30926 22-498): as the sequence (P30926 22-498) above

Compound: CN1CCC[C@H]1c1cccnc1 [nicotine]
- EC50 (α2β4-nAChR): 8.6 µM
- EC50 (α2β4β3-nAChR): 7.3 µM
